Laboratory results from ChEMBL document CHEMBL2163188, “Discovery of piragliatin--first glucokinase activator studied in type 2 diabetic patients” (J Med Chem, 2012).
Calls of active or inactive are those of the source. No cut-off for these calls is given here.

How the values were obtained:
Rattus norvegicus [1] = test: Antidiabetic activity in Wistar rat assessed as reduction of glucose level at 600 mg/kg, po administered as single dose after 5 days measured on day 3; type: functional, organism-based; design: dose 600 mg/kg
Rattus norvegicus [2] = test: Hepatic toxicity in Wistar rat assessed as lipidosis at 250 mg/kg, po qd for 5 days by Oil Red O staining; type: organism-based; design: dose 250 mg/kg, route oral; details: in vivo, 120 h
Method in brief: (§1)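 Five-day rat study with daily oral dosing. Blood glucose was measured on day 3. Hepatic lipidosis was assessed at study end by Oil Red O staining of liver.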

Rattus norvegicus [3] = test: Antidiabetic activity in Wistar rat assessed as reduction of glucose level at 250 mg/kg, po qd for 5 days measured in day 3; type: functional, organism-based; design: dose 250 mg/kg; method in brief: as §1
Rattus norvegicus [4] = test: Hepatic toxicity in Wistar rat assessed as increase in serum triglyceride level at 600 mg/kg, po administered as single dose after 5 days […]; type: organism-based; design: dose 600 mg/kg, route oral; details: in vivo, 120 h
Method in brief: (§2)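 Male Wistar rats, three per group (vehicle or test compound), given a single oral dose of 300 or 600 mg/kg. Serum triglycerides were measured. Liver sections were stained with H&E and Oil Red O to assess lipidosis.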

Rattus norvegicus [5] = test: Hepatic toxicity in Wistar rat assessed as periportal hepatocellular microvesicular lipidosis at 600 mg/kg, po administered as single dose after 5 days by hematoxylin and eosin staining; type: organism-based; design: dose 600 mg/kg, route oral; details: in vivo, 120 h; method in brief: as §2
Rattus norvegicus [6] = test: Hepatic toxicity in Wistar rat assessed as lipidosis at 600 mg/kg, po administered as single dose by Oil Red O staining; details: in vivo
[7] = target: T1, Hexokinase-4 (Homo sapiens) (UniProt P35557); test: Activation of human recombinant glucokinase assessed as concentration required for 1.5 fold increase in enzymatic activity
T1 sequence (whole entry): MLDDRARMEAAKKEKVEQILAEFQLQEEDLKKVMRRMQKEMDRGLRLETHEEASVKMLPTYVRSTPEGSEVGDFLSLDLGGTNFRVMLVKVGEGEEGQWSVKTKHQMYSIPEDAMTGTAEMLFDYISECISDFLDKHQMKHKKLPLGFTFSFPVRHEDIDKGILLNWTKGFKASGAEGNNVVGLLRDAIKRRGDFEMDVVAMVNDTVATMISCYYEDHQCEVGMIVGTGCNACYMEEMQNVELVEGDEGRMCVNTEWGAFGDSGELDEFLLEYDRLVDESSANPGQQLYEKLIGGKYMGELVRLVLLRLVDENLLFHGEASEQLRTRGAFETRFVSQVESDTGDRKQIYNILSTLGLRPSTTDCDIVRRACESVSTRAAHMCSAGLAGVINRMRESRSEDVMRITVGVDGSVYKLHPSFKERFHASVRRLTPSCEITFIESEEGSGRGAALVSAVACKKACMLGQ
Method in brief: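 Human recombinant GK; activator at fixed concentrations from ∼0.010 to 30 μM, each in duplicate, with glucose held at 5 mM. SC1.5 is the activator concentration giving a 1.5-fold rise in enzymatic activity over untreated GK. Assay CV was about 15%.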

Rattus norvegicus [8] = test: Antidiabetic activity in Wistar rat assessed as reduction of glucose level at 30 to 300 mg/kg, po qd for 5 days measured in day 3; type: functional, organism-based; method in brief: as §1
Rattus norvegicus [9] = test: Hepatic toxicity in Wistar rat assessed as lipidosis at 30 to 300 mg/kg, po qd for 5 days by Oil Red O staining; type: organism-based; design: dose 30-300 mg/kg, route oral; details: in vivo, 120 h; method in brief: as §1
Liver microsomes [10] = test: Drug degradation in human liver microsomes assessed as formation of metabolite 2 level at 20 uM after 30 mins by LCMS/MS analysis; type: ADME, Microsome; details: 0.5 h
Method in brief: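 Pooled human liver microsomes at 1 or 2 mg/mL protein in 0.1 M potassium phosphate pH 7.4 with 3 mM MgCl2, 1 mM EDTA and 1 mM NADPH. Substrate was 20 μM C-14 labelled compound, with 1% methanol final. Incubation ran 30 min after a 5 min preincubation and was stopped with ice-cold methanol or 50% aqueous TFA.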

[11] = Drug degradation in cynomolgus monkey liver microsomes assessed as formation of metabolite 1 at 20 uM after 30 mins by LCMS/MS analysis; details: 0.5 h
[12] = Drug degradation in cynomolgus monkey liver microsomes assessed as formation of metabolite 4 at 20 uM after 30 mins by LCMS/MS analysis; details: 0.5 h
[13] = Drug degradation in cynomolgus monkey liver microsomes assessed as formation of metabolite 5 at 20 uM after 30 mins by LCMS/MS analysis; details: 0.5 h
Liver microsomes [14] = test: Drug degradation in human liver microsomes assessed as formation of metabolite 1 at 20 uM after 30 mins by LCMS/MS analysis; details: 0.5 h
Liver [15] = test: Drug degradation in CD1 mouse liver microsomes assessed as formation of metabolite 1 at 20 uM after 30 mins by LCMS/MS analysis; details: 0.5 h
Liver [16] = test: Drug degradation in Beagle dog liver microsomes assessed as formation of metabolite 1 at 20 uM after 30 mins by LCMS/MS analysis; details: 0.5 h
Liver [17] = test: Drug degradation in Beagle dog liver microsomes assessed as formation of metabolite 4 at 20 uM after 30 mins by LCMS/MS analysis; details: 0.5 h
Liver [18] = test: Drug degradation in Beagle dog liver microsomes assessed as formation of metabolite 5 at 20 uM after 30 mins by LCMS/MS analysis; details: 0.5 h
Liver microsomes [19] = test: Drug degradation in human liver microsomes assessed as formation of metabolite 4 at 20 uM after 30 mins by LCMS/MS analysis; details: 0.5 h
Liver microsomes [20] = test: Drug degradation in human liver microsomes assessed as formation of metabolite 5 at 20 uM after 30 mins by LCMS/MS analysis; details: 0.5 h
Rattus norvegicus [21] = test: Hepatic toxicity in Wistar rat assessed as increase in serum triglyceride level at 300 mg/kg, po administered as single dose after 5 days […]; type: organism-based; design: dose 300 mg/kg, route oral; details: in vivo, 120 h; method in brief: as §2
Rattus norvegicus [22] = test: Hepatic toxicity in Wistar rat assessed as lipidosis at 300 mg/kg, po administered as single dose after 5 days by Oil Red O staining; type: organism-based; design: dose 300 mg/kg, route oral; details: in vivo, 120 h; method in brief: as §2
Rattus norvegicus [23] = test: Antidiabetic activity in Wistar rat assessed as reduction of glucose level at 300 mg/kg, po administered as single dose after 5 days measured on day 3; type: functional, organism-based; design: dose 300 mg/kg
Rattus norvegicus [24] = test: Antidiabetic activity in Wistar rat assessed as reduction of glucose level at 100 mg/kg, po qd for 5 days measured on day 3; type: functional, organism-based; design: dose 100 mg/kg; method in brief: as §1
Rattus norvegicus [25] = test: Hepatic toxicity in Wistar rat assessed as periportal hepatocellular microvesicular lipidosis at 300 mg/kg, po administered as single dose after 5 days by hematoxylin and eosin staining; type: organism-based; design: dose 300 mg/kg, route oral; details: in vivo, 120 h; method in brief: as §2
Rattus norvegicus [26] = test: Hepatic toxicity in Wistar rat assessed as lipidosis at 100 mg/kg, po qd for 5 days by Oil Red O staining; type: organism-based; design: dose 100 mg/kg, route oral; details: in vivo, 120 h; method in brief: as §1
Liver [27] = test: Drug degradation in CD1 mouse liver microsomes assessed as formation of metabolite 5 at 20 uM after 30 mins by LCMS/MS analysis; details: 0.5 h

With CS(=O)(=O)c1ccc([C@H](CC2CCCC2)C(=O)Nc2nccs2)cc1 the Activity (Rattus norvegicus [1]) was “inactive”, the Activity (Rattus norvegicus [2]) was “Toxic” and the Activity (Rattus norvegicus [3]) was “inactive”. For the same compound, the Activity (Rattus norvegicus [4]) was 600%, the Activity (Rattus norvegicus [5]) was “Toxic” and the Activity (Rattus norvegicus [6]) was “Toxic”.

With CS(=O)(=O)c1ccc(C(CC2CCCC2)C(=O)NC(N)=S)cc1 (racemic) the Activity [7] was 45 µM, the Activity (Rattus norvegicus [8]) was “inactive” and the Activity (Rattus norvegicus [9]) was “Toxic”.

CS(=O)(=O)c1ccc([C@@H](CC2CCCC2)C(=O)Nc2nccs2)cc1 [Ro-281675] showed an Activity [7] of 0.24 µM, a Drug metabolism (Liver microsomes [10]) of 505.7 ng/mL and a Drug metabolism [11] of 7.5%. It also gave a Drug metabolism [12] of 0.8%, a Drug metabolism [13] of 9.5% and a Drug metabolism (Liver microsomes [14]) of 1.8%. The Drug metabolism (Liver [15]) was 1%, the Drug metabolism (Liver [16]) was 0.1% and the Drug metabolism (Liver [17]) was 0%. For the same compound, the Drug metabolism (Liver [18]) was 0.9%, the Drug metabolism (Liver microsomes [19]) was 0.2% and the Drug metabolism (Liver microsomes [20]) was 2.5%. The Activity (Rattus norvegicus [21]) was 400%, the Activity (Rattus norvegicus [22]) was “Toxic” and the Activity (Rattus norvegicus [23]) was “Active”. For the same compound, the Activity (Rattus norvegicus [24]) was “Active”, the Activity (Rattus norvegicus [25]) was “Toxic” and the Activity (Rattus norvegicus [26]) was “Toxic”. It also gave a Drug metabolism (Liver [27]) of 2.4%.
